The source of these data is PubChem BioAssay.

Molecules are shown by their SMILES. The source made the active and inactive calls. Cut-off read from the data, not from the text of the source, unless noted: active = inhibition above about 30%; inactive = the rest.

A short description of test [1]: SK-BR-3 cell growth inhibitors, pilot screen, 24 h, human (AID 572;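 active = viability at or below 10% of carrier control in both of two separate runs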;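 note: compound exposure lasted between 18 and 24 h rather than exactly 24 h; 100% = carrier-treated control wells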). Particulars: SK-BR-3 viability, CellTiter-Glo luminescence, at 10 µM, stronger effect = lower value. For orientation: In ATP-based viability assays light output follows the ATP content of the culture.
Test [2] in a line: HUVEC growth inhibition – cell-based, human, primary screen (AID 575;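 active = viability at or below 30% in both replicate assays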;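 note: 100% = median of untreated cell wells with 0.1% DMSO on each plate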). The following applies: HUVEC proliferation, CellTiter-Glo luminescence, 72 h; at 10 µM; stronger effect = lower value. A digest of the protocol:
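System: primary human umbilical vein endothelial cells; Quantity: 1250 endothelial cells in each well; Buffer or medium: supplemented EBM, 2% fetal bovine serum; Doses: one dose, 10 µM final, 0.1% DMSO; Incubation: 72 h compound incubation; Technique: ATP-based CellTiter-Glo luminescent read; Evaluation: percent of median DMSO-control luminescence; Controls: vehicle and MePR control wells.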

A short description of test [3]: growth inhibitors of H69AR lung tumor, primary screen, human, duplicate replicates (AID 580;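 active = viability at or under a set limit in both replicates, limit being median viability minus 3 SD, cut at about 48% in these data, passing the limit was not always enough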;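 note: 100% = mean luminescence of untreated wells and 0% = no signal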). Particulars: H69AR lung tumor cells viability, ATP luminescence, 72 h; at 10 µM; stronger effect = lower value.
Test [4] is described as follows: reversal of MRP1-mediated doxorubicin resistance, pilot screen, H69AR cells, doxorubicin co-treatment (AID 601;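 active = viability loss from added drug above about 55%, and viability with drug at most 40%, in both replicates, limit read from the data, passing the limit was not always enough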). The following applies: CellTiter-Glo, 72 h, at 10 µM; for differential viability (reversal): stronger effect = higher value.
Test [5] can be described thus: 384-well plate pilot, post-Golgi transport modulator project, inhibition of yeast transport mutant growth (AID 636; in the data active = inhibition above about 31%). The following applies: absorbance 615 nm, about 18 h, stronger effect = higher value.
Test [6] in a line: growth suppression of yeast trafficking mutant, preliminary HTS, modulators of trafficking downstream of Golgi apparatus project, 1536-format plate, OD 615 nm (AID 637). Particulars: yeast transport mutant growth, absorbance 615 nm, 18 h; stronger effect = higher value.
[7] abbreviates: H69AR cells + 2 uM doxorubicin, measured here: viability with 2 uM doxorubicin, stronger effect = lower value.
Where [8] appears, read: H69AR cells, compound alone cytotoxicity.

In general, viability refers to a read-out of living cells in per cent, often relative to untreated cells. One may read the inhibition as the change of the read-out against control, counted positive when it falls.

`O=C(O)C1C2C=CC(C3CC23)C1C(=O)NCCc1ccccc1` (stereo not drawn): the viability is 101% (inactive) in test [1]; 89.7% (inactive) in test [2]; 98% (inactive) in test [3]; 91.7% in test [4] (setting [7]); 98% in test [4] (setting [8]). Further, the differential viability (reversal) in test [4] (H69AR cells + 2 uM doxorubicin) was 6.28% (inactive). For the same molecule, the figures for the inhibition in test [5] and in test [6] were -5.81% (inactive) and -3.93% (inactive), respectively.

Turning to `COc1ccccc1NC1=NC(c2ccc(Cl)cc2)N=C(N)N1` (stereo not drawn), the viability was 91% (inactive) in test [1]; 68.2% (inactive) in test [2]; 10% (active) in test [3]; 40.5% in test [4] (setting [7]); 10% in test [4] (setting [8]). Also, in test [4] (H69AR cells + 2 uM doxorubicin), the differential viability (reversal) is -30.4% (inactive). The values for the inhibition in test [5] and in test [6] were -5.27% (inactive) and 0% (inactive), respectively.

In the case of `Cc1ccc(S(=O)(=O)NC(=O)NN2CCCCCC2)cc1`, the viability in test [1] is 112% (inactive); in test [2], 81.1% (inactive); in test [3] it was 114% (inactive); in test [4] (setting [7]) it was 100%; in test [4] (setting [8]), 114%. Also, the differential viability (reversal) in test [4] (H69AR cells + 2 uM doxorubicin) was 14% (inactive). Also, the inhibition in test [5] was -3.38% (inactive); in test [6], 4.17% (inactive).

For the molecule `CCC1CCCCN1C(=O)C1CC(c2cc(Cl)c(OC)cc2OC)=NO1` (stereo not drawn), the viability in test [1] was 86% (inactive); in test [2] it was 89.7% (inactive); in test [3] it was 96.6% (inactive); in test [4] (setting [7]), 101%; in test [4] (setting [8]), 96.6%. Further, the differential viability (reversal) in test [4] (H69AR cells + 2 uM doxorubicin) is -4.29% (inactive). The inhibition in test [5] was -2.86% (inactive); in test [6], -3.77% (inactive).

As for `Cc1cccc(NC(=O)C2CCCN(C(=O)Nc3ccccc3)C2)c1C` (stereo not drawn), the viability is 88% (inactive) in test [1]; 102% (inactive) in test [2]; 96.2% (inactive) in test [3]; 90.8% in test [4] (setting [7]); 96.2% in test [4] (setting [8]). The differential viability (reversal) in test [4] (H69AR cells + 2 uM doxorubicin) is 5.37% (inactive). The inhibition in test [5] was -1.04% (inactive); in test [6], 3.11% (inactive).

Turning to `COc1ccc(-c2oc3ncn(CCN4CCOCC4)c(=N)c3c2-c2ccc(OC)cc2)cc1`, the viability in test [1] is 82% (inactive); in test [2], 88.9% (inactive); in test [3], 24% (active); in test [4] (setting [7]), 21.5%; in test [4] (setting [8]), 24%. Also, in test [4] (H69AR cells + 2 uM doxorubicin), the differential viability (reversal) is 2.45% (inactive). Besides, the inhibition in test [5] is -4.73% (inactive); in test [6], -2.55% (inactive).

In the case of `COc1ccc(NC(=O)Cn2nnc(-c3ccccc3F)n2)cc1Cl`, the viability in test [1] is 116% (inactive); in test [2], 104% (inactive); in test [3], 95.5% (inactive); in test [4] (setting [7]), 92.3%; in test [4] (setting [8]) it was 95.5%. Also, the differential viability (reversal) in test [4] (H69AR cells + 2 uM doxorubicin) is 3.27% (inactive). Also, the values for the inhibition in test [5] and in test [6] were -8.22% (inactive) and 0.18% (inactive), respectively.

With `Cc1cc(C(=O)Nc2nc3c(s2)CCCC3)cs1`, the viability in test [1] was 93% (inactive); in test [2], 67.5% (inactive); in test [3], 91.9% (inactive); in test [4] (setting [7]), 77.8%; in test [4] (setting [8]), 91.9%. The differential viability (reversal) in test [4] (H69AR cells + 2 uM doxorubicin) was 14% (inactive). In addition, the inhibition is -0.14% (inactive) in test [5] and -7.58% (inactive) in test [6].

Take `Cc1c(N=C2SCC(=O)N2c2c(C)n(C)n(-c3ccccc3)c2=O)c(=O)n(-c2ccccc2)n1C`: the viability in test [1] is 120% (inactive); in test [2] it was 113% (inactive); in test [3] it was 94.2% (inactive); in test [4] (setting [7]) it was 90.6%; in test [4] (setting [8]), 94.2%. Also, the differential viability (reversal) in test [4] (H69AR cells + 2 uM doxorubicin) was 3.54% (inactive). Further, the inhibition is -1.43% (inactive) in test [5] and -1.31% (inactive) in test [6].

For the molecule `Cc1cc(C(F)(F)F)c2c(C)nn(CCc3nn[nH]n3)c2n1`, the viability in test [1] is 105% (inactive); in test [2], 91.4% (inactive); in test [3], 96.1% (inactive); in test [4] (setting [7]), 98.1%; in test [4] (setting [8]), 96.1%. In test [4] (H69AR cells + 2 uM doxorubicin), the differential viability (reversal) is -1.98% (inactive). Moreover, the values for the inhibition in test [5] and in test [6] were 0.14% (inactive) and 12.2% (inactive), respectively.

In the case of `Cc1ccc(-c2nn(-c3ccccc3)cc2/C=C(\C#N)c2cccc(C#N)c2)o1`, the viability in test [1] is 71% (inactive); in test [2] it was 92% (inactive); in test [3], 71.6% (inactive); in test [4] (setting [7]), 73.3%; in test [4] (setting [8]), 71.6%. Besides, the differential viability (reversal) in test [4] (H69AR cells + 2 uM doxorubicin) is -1.65% (inactive). In addition, the figures for the inhibition in test [5] and in test [6] were -9.32% (inactive) and 5.27% (inactive), respectively.

For `COc1ccc(NC(=O)CSc2ccccn2)cc1OC`, the viability in test [1] was 87% (inactive); in test [2], 97.3% (inactive); in test [3], 95.1% (inactive); in test [4] (setting [7]) it was 74.9%; in test [4] (setting [8]), 95.1%. For the same molecule, in test [4] (H69AR cells + 2 uM doxorubicin), the differential viability (reversal) is 20.2% (inactive). Further, the inhibition in test [5] was 2% (inactive); in test [6], 1.82% (inactive).

As for `c1ccc(CSc2nnc(-c3cccs3)n2Cc2ccco2)cc1`, the viability is 86% (inactive) in test [1]; 90.3% (inactive) in test [2]; 83.2% (inactive) in test [3]; 83.4% in test [4] (setting [7]); 83.2% in test [4] (setting [8]). Further, the differential viability (reversal) in test [4] (H69AR cells + 2 uM doxorubicin) is -0.12% (inactive). The inhibition is 1.37% (inactive) in test [5] and -0.65% (inactive) in test [6].

As for `O=C(Cc1nc2ccccc2s1)c1ccc(O)cc1O`, the viability in test [1] was 100% (inactive); in test [2], 87.3% (inactive); in test [3] it was 90.8% (inactive); in test [4] (setting [7]), 86%; in test [4] (setting [8]), 90.8%. Further, the differential viability (reversal) in test [4] (H69AR cells + 2 uM doxorubicin) is 4.72% (inactive). In addition, the inhibition in test [5] is -4.53% (inactive); in test [6] it was -0.18% (inactive).

As for `CCn1nc(C(=O)O)c(=O)c2cc3c(cc21)OCO3`, the viability in test [1] is 69% (inactive); in test [2], 86.7% (inactive); in test [3], 106% (inactive); in test [4] (setting [7]), 99.3%; in test [4] (setting [8]) it was 106%. In addition, the differential viability (reversal) in test [4] (H69AR cells + 2 uM doxorubicin) was 6.56% (inactive). For the same molecule, the inhibition is -1.17% (inactive) in test [5] and 1.83% (inactive) in test [6].

Take `CCOC(=O)c1cnc2c(OC)cccc2c1N1CCN(c2ccc(OC)cc2)CC1`: the viability was 124% (inactive) in test [1]; 66.1% (inactive) in test [2]; 79.6% (inactive) in test [3]; 58.7% in test [4] (setting [7]); 79.6% in test [4] (setting [8]). For the same molecule, the differential viability (reversal) in test [4] (H69AR cells + 2 uM doxorubicin) was 20.9% (inactive). Also, the inhibition is -3.38% (inactive) in test [5] and 0.63% (inactive) in test [6].
